Data set [1] in a line: Cytotoxicity against human HepG2 cells after 96 hrs by MTT assay. Type of data set: cell-based. The note with it: read-out: MTD. In short, it runs like this: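 HepG2 cells seeded at 1 × 10^4 cells/well in MEM + 10% FBS, 24 h at 37 °C. Compounds diluted from DMSO stocks into MEM with 2% FBS (6.25, 12.5, 25, 50, 100, 200, 400 μM), DMSO kept below 1% (v/v). Added to monolayer; MTT read at OD570 after 96 h. % inhibition vs DMSO control; maximum nontoxic concentration determined.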
Background: Formazan colour is commonly taken as a measure of viable cells.

Data set [2] concerns HepG2. Kind of data set: Hepatoprotective activity against H2O2-induced human HepG2 cells assessed as reduction in ALT level at 3.88 uM after 24 hrs (reference value: 23.22 +/- 1.22 U/L). Type of data set: functional. Put shortly:
(§1)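 HepG2 cells in log phase seeded at 1 × 10^4 cells/well and held 24 h at 37 °C. Exposed to 3.2 mM H2O2 for 2 h at 37 °C, then to test compound in medium with DMSO for 24 h. ALT or AST read directly in the supernatant. Controls: DMSO-only cells and H2O2-only model. Test concentrations kept within each compound's MTT-determined maximum nontoxic level. Mean ± SD, n = 3; paired-sample test.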

Data set [3] deals with HepG2. The data set can be described thus: Hepatoprotective activity against H2O2-induced human HepG2 cells assessed as reduction in ALT level at 7.75 uM after 24 hrs (reference value: 23.22 +/- 1.22 U/L). Type of data set: functional. Put shortly: as §1
In data set [4] the test system is HepG2. The data set can be described thus: Hepatoprotective activity against H2O2-induced human HepG2 cells assessed as reduction in ALT level at 15.5 uM after 24 hrs (reference value: 23.22 +/- 1.22 U/L). Type of data set: functional. In short, it runs like this: as §1
In data set [5] the test system is HepG2. The data set can be described thus: Hepatoprotective activity against H2O2-induced human HepG2 cells assessed as reduction in AST level at 3.88 uM after 24 hrs (reference value: 32.36 +/- 0.79 U/L). It is filed as functional. In short, it runs like this: as §1
Data set [6] relates to HepG2. Kind of data set: Hepatoprotective activity against H2O2-induced human HepG2 cells assessed as reduction in AST level at 7.75 uM after 24 hrs (reference value: 32.36 +/- 0.79 U/L). Type of data set: functional. In short, it runs like this:
as §1

For data set [7], the system named is HepG2. Kind of data set: Hepatoprotective activity against H2O2-induced human HepG2 cells assessed as reduction in AST level at 15.5 uM after 24 hrs (reference value: 32.36 +/- 0.79 U/L). Type of data set: functional. Put shortly: as §1
Data set [8] concerns HepG2. The data set can be described thus: Hepatoprotective activity against H2O2-induced human HepG2 cells assessed as reduction in ALT level at 14.98 uM after 24 hrs (reference value: 23.22 +/- 1.22 U/L). Type of data set: functional. Put shortly: as §1
For data set [9], the system named is HepG2. Kind of data set: Hepatoprotective activity against H2O2-induced human HepG2 cells assessed as reduction in ALT level at 29.95 uM after 24 hrs (reference value: 23.22 +/- 1.22 U/L). Type of data set: functional. In short, it runs like this:
as §1

Data set [10] has as its system HepG2. Kind of data set: Hepatoprotective activity against H2O2-induced human HepG2 cells assessed as reduction in ALT level at 59.90 uM after 24 hrs (reference value: 23.22 +/- 1.22 U/L). Type of data set: functional. Put shortly:
as §1

Data set [11] relates to HepG2. The data set can be described thus: Hepatoprotective activity against H2O2-induced human HepG2 cells assessed as reduction in AST level at 14.98 uM after 24 hrs (reference value: 32.36 +/- 0.79 U/L). Type of data set: functional. Put shortly:
as §1

The subject of data set [12] is HepG2. The data set can be described thus: Hepatoprotective activity against H2O2-induced human HepG2 cells assessed as reduction in AST level at 29.95 uM after 24 hrs (reference value: 32.36 +/- 0.79 U/L). It is filed as functional. In short, it runs like this:
as §1

Data set [13] has as its system HepG2. The data set can be described thus: Hepatoprotective activity against H2O2-induced human HepG2 cells assessed as reduction in AST level at 59.90 uM after 24 hrs (reference value: 32.36 +/- 0.79 U/L). It is filed as functional. Put shortly:
as §1

Data set [14] has as its system HepG2. Kind of data set: Hepatoprotective activity against H2O2-induced human HepG2 cells assessed as reduction in ALT level at 4.60 uM after 24 hrs (reference value: 23.22 +/- 1.22 U/L). Type of data set: functional. Put shortly:
as §1

The subject of data set [15] is HepG2. The data set can be described thus: Hepatoprotective activity against H2O2-induced human HepG2 cells assessed as reduction in ALT level at 9.20 uM after 24 hrs (reference value: 23.22 +/- 1.22 U/L). It is filed as functional. Put shortly: as §1
Data set [16] concerns HepG2. Kind of data set: Hepatoprotective activity against H2O2-induced human HepG2 cells assessed as reduction in ALT level at 18.40 uM after 24 hrs (reference value: 23.22 +/- 1.22 U/L). Type of data set: functional. Put shortly: as §1
Data set [17] deals with HepG2. Kind of data set: Hepatoprotective activity against H2O2-induced human HepG2 cells assessed as reduction in AST level at 4.60 uM after 24 hrs (reference value: 32.36 +/- 0.79 U/L). It is filed as functional. In short, it runs like this:
as §1

The subject of data set [18] is HepG2. The data set can be described thus: Hepatoprotective activity against H2O2-induced human HepG2 cells assessed as reduction in AST level at 9.20 uM after 24 hrs (reference value: 32.36 +/- 0.79 U/L). It is filed as functional. Put shortly: as §1
The subject of data set [19] is HepG2. The data set can be described thus: Hepatoprotective activity against H2O2-induced human HepG2 cells assessed as reduction in AST level at 18.40 uM after 24 hrs (reference value: 32.36 +/- 0.79 U/L). It is filed as functional. In short, it runs like this:
as §1

Data set [20] relates to HepG2. The data set can be described thus: Hepatoprotective activity against H2O2-induced human HepG2 cells assessed as reduction in ALT level at 16.43 uM after 24 hrs (reference value: 23.22 +/- 1.22 U/L). Type of data set: functional. Put shortly: as §1
Data set [21] relates to HepG2. The data set can be described thus: Hepatoprotective activity against H2O2-induced human HepG2 cells assessed as reduction in ALT level at 32.85 uM after 24 hrs (reference value: 23.22 +/- 1.22 U/L). It is filed as functional. In short, it runs like this:
as §1

Data set [22] relates to HepG2. Kind of data set: Hepatoprotective activity against H2O2-induced human HepG2 cells assessed as reduction in ALT level at 65.70 uM after 24 hrs (reference value: 23.22 +/- 1.22 U/L). It is filed as functional. In short, it runs like this:
as §1

Data set [23] relates to HepG2. Kind of data set: Hepatoprotective activity against H2O2-induced human HepG2 cells assessed as reduction in AST level at 16.43 uM after 24 hrs (reference value: 32.36 +/- 0.79 U/L). Type of data set: functional. In short, it runs like this: as §1
For data set [24], the system named is HepG2. Kind of data set: Hepatoprotective activity against H2O2-induced human HepG2 cells assessed as reduction in AST level at 32.85 uM after 24 hrs (reference value: 32.36 +/- 0.79 U/L). Type of data set: functional. In short, it runs like this: as §1
The test system of data set [25] is HepG2. Kind of data set: Hepatoprotective activity against H2O2-induced human HepG2 cells assessed as reduction in AST level at 65.70 uM after 24 hrs (reference value: 32.36 +/- 0.79 U/L). It is filed as functional. In short, it runs like this:
as §1

Structures are written as SMILES.

In the case of `C=C(C)[C@@H]1C[C@@H]2O[C@@]1(CCC(=O)O)CC1=C2[C@]2(C)CC[C@H]([C@H](C)CCC(=O)OC)[C@@]2(C)CC1=O`, the MNTC at 96 h in [1] amounted to 74.6 µM.

Take `C=C(C)[C@@H]1C[C@H](O)C2=C(C(=O)C[C@]3(C)[C@@H]([C@H](C)CCC(=O)O)CC[C@@]23C)[C@@]1(C)CCC(=O)OC`: the Activity in the data set with HepG2 [2] came to 21.01 U/L; with HepG2 [3] it was 19.32 U/L; with HepG2 [4], 19.73 U/L; with HepG2 [5] it was 28.23 U/L; in the data set with HepG2 [6], 26.54 U/L; in the data set with HepG2 [7], 26.19 U/L. In addition, in data set [1], the MNTC at 96 h came out at 18.4 µM.

Regarding `C=C(C)[C@@H]1C[C@H](O)C2=C(C(=O)C[C@]3(C)[C@@H]([C@H](C)CCC(=O)OC)CC[C@@]23C)[C@@]1(C)CCC(=O)O`, the MNTC at 96 h in [1] is 15.5 µM.

Regarding `C=C(C)[C@@H]1C[C@H](O)C2=C(C(=O)C[C@]3(C)[C@@H]([C@H](C)CCC(=O)OC)CC[C@@]23C)[C@@]1(C)CCC(=O)OC`, the Activity was 19.32 U/L with HepG2 [8]; 18.51 U/L in the data set with HepG2 [9]; 17.81 U/L with HepG2 [10]; 28.28 U/L with HepG2 [11]; 26.77 U/L with HepG2 [12]; 22.11 U/L in the data set on HepG2 [13]. Further, the MNTC at 96 h in data set [1] came out at 59.9 µM.

Take `CC(C)=CC[C@H](O)[C@@H](C)[C@H]1CC[C@@]2(C)C3=CC[C@H]4C(C)(C)[C@@H](O)CC[C@]4(C)C3=CC[C@]12C`: the MNTC at 96 h in [1] came to 150 µM.

Take `C=C(C)[C@@H]1C[C@H](O)C2=C(C(=O)C[C@]3(C)[C@@H]([C@H](C)CCC(=O)O)CC[C@@]23C)[C@@]1(C)CCC(=O)O`: the Activity in the data set on HepG2 [14] is 19.61 U/L; in the data set with HepG2 [15], 20.2 U/L; with HepG2 [16], 20.84 U/L; in the data set with HepG2 [17] it was 30.38 U/L; with HepG2 [18] it was 23.8 U/L; in the data set on HepG2 [19], 20.66 U/L. For the same compound, the MNTC at 96 h in data set [1] came to 65.7 µM.

`C[C@H]1C(=O)CC[C@@H]2[C@]1(C)CC[C@H]1[C@@]2(C)CC[C@@]2(C)[C@@H]3CC(C)(C)CC[C@]3(C)CC[C@]12C` [FRIEDELINE]: the Activity was 18.92 U/L with HepG2 [20]; 18.27 U/L in the data set on HepG2 [21]; 16.06 U/L with HepG2 [22]; 29.45 U/L in the data set with HepG2 [23]; 25.43 U/L in the data set on HepG2 [24]; 19.09 U/L in the data set with HepG2 [25]. In addition, the MNTC at 96 h in data set [1] was 15 µM.

(Values after ChEMBL document CHEMBL3232759, “Hepatoprotective effects of triterpenoids from Ganoderma cochlear” (J Nat Prod, 2014).)
